Among the data in the RNAGym collection of RNA variant scans (doi:10.1126/science.aae0568) are yeast fitness values, retold here.

Fewer inactive variants are shown than the library holds.

First the molecules themselves.
B1: tRNA (parent)
chain: GUUCCGUUGGCGUAAUGGUAACGCGUCUCCCUCCUAAGGAGAAGACUGCGGGUUCGAGUCCCGUACGGAACG

The variants in the data set derive from B1. Put plainly: yeast fitness relative to wild type (ratio to wild type); higher = fitter; tRNA-Arg(CCU), competitive growth, 37 C, YPD. The essentials:
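Variants of the tRNA-Arg(CCU) gene were chemically synthesised with a 3% per-site mutation rate across 69 sites and placed at the native genomic locus in Saccharomyces cerevisiae. Six parallel replicates of the pooled strains were competed in YPD at 37°C for 24 hours, and gene amplicons from the start and end populations were read by 100-nucleotide paired-end sequencing. Darwinian fitness relative to wild type was derived from changes in genotype frequencies. Genotypes required ≥ 100 starting reads, and estimates < 0.5 were set to 0.5.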
Regarding C30A A40G C66A, the yeast fitness is no more than 0.5. On to C22G A65U, for which the yeast fitness came to 1.03. As to C5U C22U A36G, the yeast fitness was found to be 0.749. With C11U A37C U47C G68C, the yeast fitness was no more than 0.5. The result for A14G G23A U35C A37C reads 0.5; that for U3A C30U G52A, no more than 0.5; that for U16A C55A C61A, no more than 0.5. As to U3C C30U C46A U54A A57G, the yeast fitness was no more than 0.5.

Regarding C24A C46A, the yeast fitness was found to be 1.01.

Take G12A C31A A42G A57U U59A: the yeast fitness is no more than 0.5. In the case of C27U C49U C60A C61A, the yeast fitness is no more than 0.5. Regarding C5U C27G A69C, the yeast fitness was no more than 0.5. The result for A14C G25A A36C G44A reads 0.571. C5G C27U C62U: the yeast fitness was 0.626.

With A21C G44C G56A G63C G68A A69G, the yeast fitness was no more than 0.5.

For U8C U54C, the yeast fitness turned out to be 0.915.

For G56C U59G, the yeast fitness was 0.693.

For the variant A14C A36C, the yeast fitness was determined as 0.564. The figure for C49A A57C is 0.573. Consider G10C U28G G39A C49A C55U, for which the yeast fitness was no more than 0.5. Consider C24G C31A C33U U35A A57G U64C, for which the yeast fitness was no more than 0.5.

For the variant U13C A36G, the yeast fitness turned out to be 1.01. With U13G C22G C30U A36G A40U U54G, the yeast fitness is no more than 0.5.

As to C27G A37C A40G C46U, the yeast fitness turned out to be 0.578. G17C A43U C62U: the yeast fitness was determined as 0.632. On to C24U C46A U64C, for which the yeast fitness stood at 0.973.

As to C4A C29G, the yeast fitness was found to be 0.618. With G10C U26C C55U, the yeast fitness turned out to be 0.507. The result for U16A U19A A45G reads 0.652. A14U G48A: the yeast fitness was determined as 0.931.

Consider C11A U13A A20U, for which the yeast fitness was no more than 0.5. Consider A15U A70G, for which the yeast fitness was 0.663.

A20G A21C G39C C62G: the yeast fitness was no more than 0.5. As for C11G U16A U47C, the yeast fitness was found to be 0.655. Take C27G C49U: the yeast fitness is 0.614. In the case of G10A U16A C31A G52C, the yeast fitness was no more than 0.5. The result for C4G U28A G39A reads no more than 0.5; that for U3C U28A C55G, no more than 0.5. The result for G17A G18A A42C C61U reads no more than 0.5; that for C4G U54G, 0.626; that for C5G U54G, 0.654. With U16A C55A A70U, the yeast fitness was determined as 0.542. As for G38C A43G, the yeast fitness came to 0.643. As to G10A A70C, the yeast fitness is 0.856. Take A45G C49G A65C: the yeast fitness was no more than 0.5.

As to G10C C33G U53C C55U A70G, the yeast fitness was no more than 0.5.

On to A15U C31G C34U A40C, for which the yeast fitness stood at 0.531. Regarding C22A U26C, the yeast fitness stood at 0.848. The result for C4U A43U C55G G67A reads 0.804. The figure for C4U G56A U59C A65C A70G is no more than 0.5.

Consider G6C A21G G48A A57C G67A, for which the yeast fitness was no more than 0.5. The result for C22G C29G A36C G39C C46G G52A reads no more than 0.5; that for G6C G18C C22U C34G A36U C49A A57C C66U, no more than 0.5; that for C24U U64A, 0.822. For G10A A36C A42U, the yeast fitness amounted to 0.557.

Turning to U8C C22A G39A U47A, the yeast fitness was no more than 0.5.

On to U32C C60G A65U, for which the yeast fitness is no more than 0.5.

As for C5A A21C C30G C34U G38C C49U A70C, the yeast fitness stood at 0.551. Regarding G6A G48A A65C, the yeast fitness is 0.541.

With U3C U7C U35C, the yeast fitness is 0.505. Consider U7G A42C C62U, for which the yeast fitness is 0.651. With U7G C34A G44C G51A C62A, the yeast fitness is no more than 0.5. Turning to A14C U19C C27A G41C A42U C66U, the yeast fitness stood at 0.582.

On to A21C C22G G38C A57C A65U, for which the yeast fitness is no more than 0.5.

C55G G68A: the yeast fitness came to 0.604. With U8A G12A C62A, the yeast fitness came to 0.53. On to A21U C24G, for which the yeast fitness was no more than 0.5. The figure for G18C G23A G25C A37G A43C C55G is no more than 0.5; for A15G C33A U54A it is no more than 0.5. Regarding U8G A20U G44C A57G, the yeast fitness was no more than 0.5. The result for U2C A36U C46G A69U reads 0.517; that for A15U A21G, 0.785. The result for A57C G58A A70C reads no more than 0.5; that for G38C G52C, 0.502. The result for U3A G9C A20G C29A reads no more than 0.5; that for A21C C22A C34G G44C C62A, 0.606. On to C5U G17C C46A, for which the yeast fitness was determined as 0.556. The result for C11G C61G C62G reads no more than 0.5; that for A40G A42U C49A, no more than 0.5.

For A15U G18C A36G A37C G50A, the yeast fitness is no more than 0.5.

For A15G G56C, the yeast fitness amounted to 0.651. The result for C11U G39C G41A reads no more than 0.5. The figure for A36G C49U A70C is 0.663; for A14C A15C A21U A57G A65G it is no more than 0.5; for A21G U54G it is 0.575. The result for C11U C24G C27G reads no more than 0.5.

Consider C30A C60U, for which the yeast fitness came out at 0.727. As for C4U U16C A69C, the yeast fitness came out at 0.774.

As for G6C A21G, the yeast fitness was found to be 0.857. On to A36U C55G, for which the yeast fitness was no more than 0.5.

On to U7A C24U U54C A69U, for which the yeast fitness was no more than 0.5. Regarding A14G A37U, the yeast fitness was 0.584. The result for C33A G51C C62G reads no more than 0.5; that for G10A U16A U64A, 0.544; that for G12C A43U U54C, no more than 0.5.

Consider U13A G39C, for which the yeast fitness is 0.779.

In the case of G6A G25A C34A G58A, the yeast fitness was no more than 0.5.

For the variant G23C C33U A43U A45C, the yeast fitness was no more than 0.5.

On to G10A C11A A14G A15G G38A, for which the yeast fitness is no more than 0.5. In the case of C11G A14U G17A A36G G41A U53A G58C A70C, the yeast fitness is no more than 0.5. Regarding C4U A21C C24U G38A G63C, the yeast fitness was no more than 0.5. On to G10A C29A C34G A43C, for which the yeast fitness is 0.68. The figure for A20C C30A A57U is no more than 0.5.

For C33G A40G, the yeast fitness was found to be 0.615. As for A37G G39A C62A A69C, the yeast fitness was no more than 0.5. In the case of G12A G39C G67A, the yeast fitness was no more than 0.5. Take A57G C61G C62A: the yeast fitness came out at 0.633.

For C4G G44C, the yeast fitness came to 0.826. For the variant G12C A14C A15G A37C, the yeast fitness is 0.606. For U13A G23C C24G A70G, the yeast fitness is no more than 0.5. For the variant U13C C31U, the yeast fitness is 1.01.

With G9C G18C U32G G41C C46U, the yeast fitness was no more than 0.5.

As to A20U C49G U54C, the yeast fitness is no more than 0.5.

As for U13A G41A A42C G50C A70G, the yeast fitness was no more than 0.5. C5A G9C: the yeast fitness amounted to 0.627. For A14U A21G G58A, the yeast fitness was no more than 0.5. Regarding C24U A57C C61A A70G, the yeast fitness was no more than 0.5. The figure for A15G A40U G48C C60G is no more than 0.5.

Turning to C11U C22G A37C A42G G44A, the yeast fitness is no more than 0.5.

Take A21G A42C C66A: the yeast fitness is no more than 0.5. With U7C A14C G51A, the yeast fitness is no more than 0.5. In the case of A15U U16C G18C C29A A43G A45G C62G, the yeast fitness was no more than 0.5. Turning to G25C U47C G63A A65C, the yeast fitness was no more than 0.5. On to C24G G38A U64A, for which the yeast fitness was no more than 0.5. On to G17C C29G G39A A70U, for which the yeast fitness was no more than 0.5. For the variant C5A U16A C62U, the yeast fitness is no more than 0.5.

As for U7A C29U C33U U54A, the yeast fitness was no more than 0.5.

As for U2C A14G G18A U32A G44A, the yeast fitness is 0.527.

For G6C G44C G67U, the yeast fitness came to 0.501. In the case of G18A G38A, the yeast fitness was found to be 0.73. The figure for U7G C22U C24G A65U C66U is no more than 0.5.

Take A43G G52C U53C G63C: the yeast fitness was found to be 0.604.

With C24U C27G U59A A70G, the yeast fitness is no more than 0.5.

On to C5U G52A A65G, for which the yeast fitness was found to be 0.598. For C11U G39C C55A, the yeast fitness was no more than 0.5. Consider U13A C30U G38C C49A, for which the yeast fitness was no more than 0.5.

As for C11U A21U A45U, the yeast fitness is 1.15. The figure for U19C C31G C62U is 0.702. U19C G41C A70U: the yeast fitness amounted to 0.671. Regarding C24A A36U G41C, the yeast fitness is no more than 0.5. On to U3C U13C A21G A43U, for which the yeast fitness was found to be 0.708. The result for U7C G41A A42C G50C C62G reads no more than 0.5; that for G25A A37U A40C G67A, no more than 0.5. As for C11U C55U G68C, the yeast fitness turned out to be 0.537. Take C4G U16G A20C A21G C30U: the yeast fitness was no more than 0.5. As for A14U C29G C62U, the yeast fitness was no more than 0.5. In the case of C11A C31U C62U, the yeast fitness came out at 0.544. On to C31U G41A, for which the yeast fitness turned out to be 0.959. The figure for U13G U19G is 1.05; for U28G C46U C60A it is no more than 0.5. With U3A C24U, the yeast fitness stood at 0.765.

As to C31G A37U G56C, the yeast fitness is no more than 0.5. For G10A C24A C62U, the yeast fitness was no more than 0.5. As to C22G G50U A57G, the yeast fitness is no more than 0.5. In the case of G6C A14G A20C G52A U64A G67A, the yeast fitness is no more than 0.5.

On to C5A C62U C66G, for which the yeast fitness is no more than 0.5. C4U C11U G25C G41A U54C: the yeast fitness was no more than 0.5. For the variant G17C C29A C46U, the yeast fitness amounted to 0.867. For U7G C11G C30G G41C, the yeast fitness is no more than 0.5. The result for C5G A40C U53G C60A reads no more than 0.5; that for C4G G18C G63A, no more than 0.5. In the case of A43C C60A, the yeast fitness is 0.591.

With U7G C30U G38A G50A G68C, the yeast fitness is no more than 0.5. With C31U C34A A40G, the yeast fitness was no more than 0.5. Regarding G10C C22U C30G A40C G50A C60G, the yeast fitness is no more than 0.5. The result for C22U G67U reads 0.808. The result for G9C C24A C62G A69C reads no more than 0.5.
